Data as given in ChEMBL document CHEMBL3994593, “Diterpenoids of the Cassane Type from Caesalpinia decapetala” (J Nat Prod, 2016).

Columns and labels:
Format in all cases: functional, cell-based
B-cell = experiment: Cytotoxicity against LPS-stimulated Balb/c mouse B cells assessed as reduction in cell viability after 48 hrs by MTT assay
How it was run: (§1)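 Splenocytes from three male Balb/c mice (4−6 weeks); T and B cells enriched on nylon-wool column, stimulated with 5 μg/mL ConA (T) or 10 μg/mL LPS (B). Then handled as the tumor-cell MTT assay: 48 h exposure, 570 nm read, five concentrations 1–50 μM, 0.5% DMSO final, triplicate. Cyclosporin A and mycophenolate mofetil as positive controls.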

Panc02 = experiment: Cytotoxicity against mouse Panc02 cells assessed as reduction in cell viability after 48 hrs by MTT assay; conditions: Panc02, 48 h
How it was run: (§2)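 Cells grown in RPMI 1640 with 10% FBS, penicillin/streptomycin, at 37 °C, 5% CO2. Seeded at 5000 cells/well, compounds added after 24 h, then 48 h incubation; MTT formazan read at 570 nm. Five concentrations (50, 25, 10, 2.5, 1 μM), 0.5% DMSO final, triplicate experiments; IC50 as mean ± SEM. Gemcitabine and cisplatin as positive controls.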

B16 = experiment: Cytotoxicity against mouse B16 cells assessed as reduction in cell viability after 48 hrs by MTT assay; conditions: B16, 48 h; how it was run: as §2
T-cell = experiment: Cytotoxicity against ConA-stimulated Balb/c mouse T cells assessed as reduction in cell viability after 48 hrs by MTT assay; how it was run: as §1
A2780 = experiment: Cytotoxicity against human A2780 cells assessed as reduction in cell viability after 48 hrs by MTT assay; conditions: A2780, 48 h; how it was run: as §2
SW1990 = experiment: Cytotoxicity against human SW1990 cells assessed as reduction in cell viability after 48 hrs by MTT assay; conditions: SW1990, 48 h; how it was run: as §2
HepG2 = experiment: Cytotoxicity against human HepG2 cells assessed as reduction in cell viability after 48 hrs by MTT assay; conditions: HepG2, 48 h; how it was run: as §2

Row | SMILES | IC50 (B-cell) [µM] | IC50 (Panc02) [µM] | IC50 (B16) [µM] | IC50 (T-cell) [µM] | IC50 (A2780) [µM] | IC50 (SW1990) [µM] | IC50 (HepG2) [µM]
1 | C=C1CC[C@@H]2[C@](C)(CCC[C@]2(C)C(=O)O)[C@H]1CC(=O)/C(C)=C/CO | > 10 | > 10 | > 10 | > 10 | > 10 | – | –
2 | COC(=O)[C@@]1(C)[C@@H](OC(C)=O)CC[C@]2(C(=O)O)[C@H]3Cc4occc4[C@H](C)[C@@H]3CC[C@@H]12 | > 10 | > 10 | > 10 | > 10 | > 10 | – | –
3 | COC(=O)[C@]1(C)CCC[C@]23CO[C@H]4c5occc5[C@H](C)[C@@H]([C@H]42)[C@@H](OC(C)=O)C[C@H]31 | > 10 | > 10 | > 10 | > 10 | > 10 | – | –
4 | COC(=O)[C@]1(C)CCC[C@]2(COC(C)=O)c3cc4occc4c(C)c3C[C@@H](OC(C)=O)[C@H]21 | > 10 | > 10 | > 10 | > 10 | > 10 | 2.9 to 8.9 | –
5 | COC(=O)[C@]1(C)CCC[C@@]2(COC(C)=O)[C@H]1[C@H](O)C[C@H]1[C@@H](C)C3=CC(=O)O[C@]3(OC)C[C@@H]12 | > 10 | > 10 | > 10 | > 10 | > 10 | – | –
6 | Nc1ccn([C@@H]2O[C@H](CO)[C@@H](O)C2(F)F)c(=O)n1 [GEMCITABINE] | – | – | – | – | – | 2.3 | –
7 | COC(=O)[C@]1(C)[C@@H](OC(C)=O)CC[C@@]23C(=O)O[C@H]4c5occc5[C@H](C)[C@H](CC[C@@H]12)[C@H]43 | > 10 | > 10 | > 10 | > 10 | > 10 | – | –
8 | COC(=O)[C@]1(C)[C@@H](OC(C)=O)CC[C@@]23CO[C@H]4c5occc5[C@H](C)[C@H](CC[C@H]21)[C@H]43 | > 10 | > 10 | > 10 | > 10 | > 10 | – | –
9 | COC(=O)[C@]1(C)CCC[C@]23C(O)O[C@H](C[C@H]4[C@@H](C)c5ccoc5C[C@@H]42)[C@H]31 (some centres not stated) | > 10 | > 10 | > 10 | > 10 | > 10 | – | –
10 | COC(=O)[C@@]1(C)[C@@H]2CC[C@@H]3[C@@H]4[C@@H](OC[C@@]42CC[C@@H]1O)c1occc1[C@@H]3C | > 10 | > 10 | > 10 | > 10 | > 10 | 2.9 to 8.9 | –
11 | COC(=O)[C@]1(C)[C@@H](O)CC[C@@]23C(=O)O[C@H]4c5occc5[C@H](C)[C@H](CC[C@@H]12)[C@H]43 | > 10 | > 10 | > 10 | > 10 | > 10 | 2.9 to 8.9 | –
12 | C=C1CC[C@@H]2[C@](C)(CCC[C@]2(C)C(=O)O)[C@H]1/C=C/C(C)=O | > 10 | > 10 | > 10 | > 10 | > 10 | – | –
13 | COC(=O)[C@]1(C)CCC[C@]23CO[C@H]4c5occc5[C@H](C)[C@@H]([C@H]42)[C@@H](O)C[C@H]31 | > 10 | > 10 | > 10 | > 10 | > 10 | 2.9 to 8.9 | –
14 | COC(=O)[C@]1(C)CCC[C@@]2(COC(C)=O)[C@H]1[C@H](O)C[C@H]1[C@@H](C)c3ccoc3C[C@@H]12 | > 10 | > 10 | > 10 | > 10 | > 10 | 2.9 to 8.9 | 3.9
